Results: ChEMBL document CHEMBL2412956, “Synthesis and biological activity evaluation of 5-pyrazoline substituted 4-thiazolidinones” (Eur J Med Chem, 2013)

test system: not listed separately; test: Selectivity index, ratio of CC50 for MDCK cells to EC50 for SARS coronavirus Urbani; assay type: toxicity, cell-based; conditions: dog, read-out: Ratio CC50/EC50

| Compound | selectivity ratio |
| --- | --- |
| COc1ccc(C2CC(c3ccc4ccccc4c3)=NN2C2SC(=O)N(CN3CCN(Cc4ccccc4)CC3)C2=O)cc1 (stereo not drawn) | 1.6 |

test system: Trypanosoma cruzi; test: Antitrypanosomal activity against […] form of Trypanosoma cruzi Y infected in monkey […] cells assessed as parasite growth inhibition after 15 hrs by trypan blue staining-based hemocytometric analysis; assay type: functional, organism-based; conditions: not given

| Compound | IC50 [µM] |
| --- | --- |
| CCC1SC(N/N=C\CSc2ccccc2)=NC1=O (stereo not drawn) | 0.3 |

test system: HOP-92; test: Cytotoxicity against human HOP92 cells assessed as cell growth at 10 uM after 48 hrs by SRB assay relative to control; assay type: functional; conditions: HOP-92, 48 h, read-out: Activity
How it was run: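 This was the NCI primary screen, with compound added once at 10⁻⁵ M and cultures incubated for 48 h. The endpoint was sulforhodamine B protein staining. Results are expressed as percent growth of treated cells relative to untreated control cells.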

| Compound | growth at 10 µM [%] |
| --- | --- |
| O=C1NC(=O)C(N2N=C(c3ccc4ccccc4c3)CC2c2ccc(Cl)cc2)S1 (stereo not drawn) | 74.9 |
| COc1ccc(C2CC(c3ccc4ccccc4c3)=NN2C2SC(=O)N(CN3CCCCC3)C2=O)cc1 (stereo not drawn) | 69.5 |

test system: not listed separately; test: Selectivity index, ratio of CC50 for MDCK cells to EC50 for Influenza A virus (A/Perth/16/2009(H3N2)); assay type: toxicity, cell-based; conditions: dog, read-out: Ratio CC50/EC50

| Compound | selectivity ratio |
| --- | --- |
| COc1ccc(C2CC(c3ccc4ccccc4c3)=NN2C2SC(=O)NC2=O)cc1 (stereo not drawn) | 1.4 |
| O=C1NC(=O)C(N2N=C(c3ccc4ccccc4c3)CC2c2ccc(Cl)cc2)S1 (stereo not drawn) | 1 |
| COc1ccc(C2CC(c3ccc4ccccc4c3)=NN2C2SC(=O)N(CC(=O)Nc3ccc(C)cc3)C2=O)cc1 (stereo not drawn) | 1.4 |
| COc1ccc(NC(=O)CN2C(=O)SC(N3N=C(c4ccc5ccccc5c4)CC3c3ccc(Cl)cc3)C2=O)cc1 (stereo not drawn) | 1.3 |

test system: not listed separately; test: Antiviral activity against SARS coronavirus Urbani infected in MDCK cells assessed as inhibition of virus-induced cytopathic effect by cell-based neutral red uptake assay; assay type: functional; conditions: Severe acute respiratory syndrome-related coronavirus

| Compound | EC50 [µM] |
| --- | --- |
| COc1ccc(C2CC(c3ccc4ccccc4c3)=NN2C2SC(=O)NC2=O)cc1 (stereo not drawn) | > 23.5 |
| O=C1NC(=O)C(N2N=C(c3ccc4ccccc4c3)CC2c2ccc(Cl)cc2)S1 (stereo not drawn) | > 23.2 |
| COc1ccc(C2CC(c3ccc4ccccc4c3)=NN2C2SC(=O)N(CC(=O)Nc3ccc(C)cc3)C2=O)cc1 (stereo not drawn) | > 313 |
| COc1ccc(NC(=O)CN2C(=O)SC(N3N=C(c4ccc5ccccc5c4)CC3c3ccc(Cl)cc3)C2=O)cc1 (stereo not drawn) | > 342 |
| COc1ccc(C2CC(c3ccc4ccccc4c3)=NN2C2SC(=O)N(CN3CCN(Cc4ccccc4)CC3)C2=O)cc1 (stereo not drawn) | 21.5 |

test system: Influenza B virus; test: Antiviral activity against Influenza B virus (B/Florida/4/2006) infected in MDCK cells assessed as inhibition of virus-induced cytopathic effect by cell-based neutral red uptake assay; assay type: functional; conditions: B/Florida/4/2006, MDCK

| Compound | EC50 [µM] |
| --- | --- |
| COc1ccc(C2CC(c3ccc4ccccc4c3)=NN2C2SC(=O)NC2=O)cc1 (stereo not drawn) | 4.55 |
| O=C1NC(=O)C(N2N=C(c3ccc4ccccc4c3)CC2c2ccc(Cl)cc2)S1 (stereo not drawn) | 3.08 |
| COc1ccc(C2CC(c3ccc4ccccc4c3)=NN2C2SC(=O)N(CC(=O)Nc3ccc(C)cc3)C2=O)cc1 (stereo not drawn) | 79.7 |
| COc1ccc(NC(=O)CN2C(=O)SC(N3N=C(c4ccc5ccccc5c4)CC3c3ccc(Cl)cc3)C2=O)cc1 (stereo not drawn) | 95.7 |
| COc1ccc(C2CC(c3ccc4ccccc4c3)=NN2C2SC(=O)N(CN3CCN(Cc4ccccc4)CC3)C2=O)cc1 (stereo not drawn) | 57.8 |

test system: Trypanosoma brucei gambiense; test: Antitrypanosomal activity against bloodstream form of Trypanosoma brucei gambiense Feo assessed as parasite growth inhibition after 72 hrs by resazurin-based fluorescence assay; assay type: functional, organism-based; conditions: not given
How it was run: (§1)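 Bloodstream forms of strain 90-13 or Feo were grown in HMI9 with 10% FCS at 37 °C under 5% CO₂. Log-phase parasites were seeded at 10⁵ cells/ml and exposed for 72 h to 10–0.625 μg/ml drug from DMSO stocks, with DMSO as control. Resazurin was added at 45 μM final, and fluorescence was read 4 h later. IC₅₀ was taken from the dose–response curve as the mean of three independent experiments.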

| Compound | IC50 [µM] |
| --- | --- |
| COc1ccc(C2CC(c3ccc4ccccc4c3)=NN2C2SC(=O)NC2=O)cc1 (stereo not drawn) | 6.66 |
| COc1ccc(NC(=O)CN2C(=O)SC(N3N=C(c4ccc5ccccc5c4)CC3c3ccc(Cl)cc3)C2=O)cc1 (stereo not drawn) | 6.1 |

test system: UO-31; test: Cytotoxicity against human UO31 cells assessed as cell growth at 10 uM after 48 hrs by SRB assay relative to control; assay type: functional; conditions: UO-31, 48 h, read-out: Activity
How it was run: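 Single-dose NCI screen: compound at 10⁻⁵ M added to tumor cell cultures and incubated for 48 h. The SRB protein-binding dye end point was read spectrophotometrically. Results are percent growth of treated cells relative to untreated controls.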

| Compound | growth at 10 µM [%] |
| --- | --- |
| COc1ccc(C2CC(c3ccc4ccccc4c3)=NN2C2SC(=O)NC2=O)cc1 (stereo not drawn) | 77.5 |
| COc1ccc(C2CC(c3ccc4ccccc4c3)=NN2C2SC(=O)N(CC(=O)Nc3ccc(C)cc3)C2=O)cc1 (stereo not drawn) | 76.6 |
| COc1ccc(C2CC(c3ccc4ccccc4c3)=NN2C2SC(=O)N(CN3CCN(Cc4ccccc4)CC3)C2=O)cc1 (stereo not drawn) | 74.5 |

test system: Influenza A virus; test: Antiviral activity against Influenza A virus (A/Perth/16/2009(H3N2)) infected in MDCK cells assessed as inhibition of virus-induced cytopathic effect by cell-based neutral red uptake assay; assay type: functional, organism-based; conditions: not given

| Compound | EC50 [µM] |
| --- | --- |
| COc1ccc(C2CC(c3ccc4ccccc4c3)=NN2C2SC(=O)NC2=O)cc1 (stereo not drawn) | 4.31 |
| O=C1NC(=O)C(N2N=C(c3ccc4ccccc4c3)CC2c2ccc(Cl)cc2)S1 (stereo not drawn) | 2.84 |
| COc1ccc(C2CC(c3ccc4ccccc4c3)=NN2C2SC(=O)N(CC(=O)Nc3ccc(C)cc3)C2=O)cc1 (stereo not drawn) | 53.1 |
| COc1ccc(NC(=O)CN2C(=O)SC(N3N=C(c4ccc5ccccc5c4)CC3c3ccc(Cl)cc3)C2=O)cc1 (stereo not drawn) | 18.8 |
| COc1ccc(C2CC(c3ccc4ccccc4c3)=NN2C2SC(=O)N(CN3CCN(Cc4ccccc4)CC3)C2=O)cc1 (stereo not drawn) | > 6.6 |

test system: MDCK; test: Cytotoxicity against MDCK cells; assay type: cell-based, Canis lupus familiaris; conditions: dog, mdck
How it was run: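 Cytotoxicity was measured in uninfected wells run alongside the antiviral plates, across eight half-log dilutions in MEM. Cells were stained with neutral red, and the extracted dye was read at 540 nm. CC₅₀, the concentration giving 50% cytotoxicity, was obtained by regression, and values are reported in μM.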

| Compound | CC50 [µM] |
| --- | --- |
| COc1ccc(C2CC(c3ccc4ccccc4c3)=NN2C2SC(=O)NC2=O)cc1 (stereo not drawn) | 6.23 |
| COc1ccc(C2CC(c3ccc4ccccc4c3)=NN2C2SC(=O)N(CC(=O)Nc3ccc(C)cc3)C2=O)cc1 (stereo not drawn) | > 74.4 |
| COc1ccc(NC(=O)CN2C(=O)SC(N3N=C(c4ccc5ccccc5c4)CC3c3ccc(Cl)cc3)C2=O)cc1 (stereo not drawn) | > 25.6 |
| COc1ccc(C2CC(c3ccc4ccccc4c3)=NN2C2SC(=O)N(CN3CCN(Cc4ccccc4)CC3)C2=O)cc1 (stereo not drawn) | 6.6 |

test system: not listed separately; test: Selectivity index, ratio of CC50 for MDCK cells to EC50 for Influenza B virus (B/Florida/4/2006); assay type: toxicity, cell-based; conditions: dog, read-out: Ratio CC50/EC50

| Compound | selectivity ratio |
| --- | --- |
| COc1ccc(C2CC(c3ccc4ccccc4c3)=NN2C2SC(=O)NC2=O)cc1 (stereo not drawn) | 1.8 |
| O=C1NC(=O)C(N2N=C(c3ccc4ccccc4c3)CC2c2ccc(Cl)cc2)S1 (stereo not drawn) | 1.6 |
| COc1ccc(C2CC(c3ccc4ccccc4c3)=NN2C2SC(=O)N(CC(=O)Nc3ccc(C)cc3)C2=O)cc1 (stereo not drawn) | 2.1 |
| COc1ccc(NC(=O)CN2C(=O)SC(N3N=C(c4ccc5ccccc5c4)CC3c3ccc(Cl)cc3)C2=O)cc1 (stereo not drawn) | 1.4 |
| COc1ccc(C2CC(c3ccc4ccccc4c3)=NN2C2SC(=O)N(CN3CCN(Cc4ccccc4)CC3)C2=O)cc1 (stereo not drawn) | 1 |

test system: Trypanosoma brucei brucei; test: Antitrypanosomal activity against bloodstream form of Trypanosoma brucei brucei 90-13 assessed as parasite growth inhibition after 72 hrs by resazurin-based fluorescence assay; assay type: functional, organism-based; conditions: 90-13, 72 h; how it was run: as §1

| Compound | IC50 [µM] |
| --- | --- |
| COc1ccc(C2CC(c3ccc4ccccc4c3)=NN2C2SC(=O)NC2=O)cc1 (stereo not drawn) | 13.9 |
| COc1ccc(NC(=O)CN2C(=O)SC(N3N=C(c4ccc5ccccc5c4)CC3c3ccc(Cl)cc3)C2=O)cc1 (stereo not drawn) | 11.3 |

test system: Influenza A virus; test: Antiviral activity against Influenza A virus (A/California/07/2009(H1N1)) infected in MDCK cells assessed as inhibition of virus-induced cytopathic effect by cell-based neutral red uptake assay; assay type: functional, organism-based; conditions: not given

| Compound | EC50 [µM] |
| --- | --- |
| COc1ccc(C2CC(c3ccc4ccccc4c3)=NN2C2SC(=O)NC2=O)cc1 (stereo not drawn) | 9.82 |
| O=C1NC(=O)C(N2N=C(c3ccc4ccccc4c3)CC2c2ccc(Cl)cc2)S1 (stereo not drawn) | 4.27 |
| COc1ccc(C2CC(c3ccc4ccccc4c3)=NN2C2SC(=O)N(CC(=O)Nc3ccc(C)cc3)C2=O)cc1 (stereo not drawn) | 142 |
| COc1ccc(NC(=O)CN2C(=O)SC(N3N=C(c4ccc5ccccc5c4)CC3c3ccc(Cl)cc3)C2=O)cc1 (stereo not drawn) | 120 |
| COc1ccc(C2CC(c3ccc4ccccc4c3)=NN2C2SC(=O)N(CN3CCN(Cc4ccccc4)CC3)C2=O)cc1 (stereo not drawn) | 13.7 |

test system: not listed separately; test: Selectivity index, ratio of CC50 for MDCK cells to EC50 for Influenza A virus (A/California/07/2009(H1N1)); assay type: toxicity, cell-based; conditions: dog, read-out: Ratio CC50/EC50

| Compound | selectivity ratio |
| --- | --- |
| COc1ccc(C2CC(c3ccc4ccccc4c3)=NN2C2SC(=O)NC2=O)cc1 (stereo not drawn) | 1.1 |
| O=C1NC(=O)C(N2N=C(c3ccc4ccccc4c3)CC2c2ccc(Cl)cc2)S1 (stereo not drawn) | 1 |
| COc1ccc(C2CC(c3ccc4ccccc4c3)=NN2C2SC(=O)N(CC(=O)Nc3ccc(C)cc3)C2=O)cc1 (stereo not drawn) | 1.6 |
| COc1ccc(NC(=O)CN2C(=O)SC(N3N=C(c4ccc5ccccc5c4)CC3c3ccc(Cl)cc3)C2=O)cc1 (stereo not drawn) | 1.5 |
| COc1ccc(C2CC(c3ccc4ccccc4c3)=NN2C2SC(=O)N(CN3CCN(Cc4ccccc4)CC3)C2=O)cc1 (stereo not drawn) | 1.1 |

test system: not listed separately; test: Selectivity index, ratio of CC50 for MDCK cells to EC50 for Influenza A virus (A/duck/Minnesota/1525/1981(H5N1)); assay type: toxicity, cell-based; conditions: dog, read-out: Ratio CC50/EC50

| Compound | selectivity ratio |
| --- | --- |
| COc1ccc(C2CC(c3ccc4ccccc4c3)=NN2C2SC(=O)NC2=O)cc1 (stereo not drawn) | 1.6 |
| O=C1NC(=O)C(N2N=C(c3ccc4ccccc4c3)CC2c2ccc(Cl)cc2)S1 (stereo not drawn) | 1.2 |
| COc1ccc(C2CC(c3ccc4ccccc4c3)=NN2C2SC(=O)N(CC(=O)Nc3ccc(C)cc3)C2=O)cc1 (stereo not drawn) | > 16.3 |
| COc1ccc(NC(=O)CN2C(=O)SC(N3N=C(c4ccc5ccccc5c4)CC3c3ccc(Cl)cc3)C2=O)cc1 (stereo not drawn) | 1.5 |

test system: Influenza A virus; test: Antiviral activity against Influenza A virus (A/duck/Minnesota/1525/1981(H5N1)) infected in MDCK cells assessed as inhibition of virus-induced cytopathic effect by cell-based neutral red uptake assay; assay type: functional, organism-based; conditions: not given

| Compound | EC50 [µM] |
| --- | --- |
| COc1ccc(C2CC(c3ccc4ccccc4c3)=NN2C2SC(=O)NC2=O)cc1 (stereo not drawn) | 7.9 |
| O=C1NC(=O)C(N2N=C(c3ccc4ccccc4c3)CC2c2ccc(Cl)cc2)S1 (stereo not drawn) | 5.21 |
| COc1ccc(C2CC(c3ccc4ccccc4c3)=NN2C2SC(=O)N(CC(=O)Nc3ccc(C)cc3)C2=O)cc1 (stereo not drawn) | 21.8 |
| COc1ccc(NC(=O)CN2C(=O)SC(N3N=C(c4ccc5ccccc5c4)CC3c3ccc(Cl)cc3)C2=O)cc1 (stereo not drawn) | 179 |
| COc1ccc(C2CC(c3ccc4ccccc4c3)=NN2C2SC(=O)N(CN3CCN(Cc4ccccc4)CC3)C2=O)cc1 (stereo not drawn) | > 24.8 |
